The structures appear in SMILES notation. Calls of active or inactive are those of the source. The rule behind the calls is not given here.

For experiment [1], the target named is T1, Toll-like receptor 9 (Mus musculus) (UniProt Q9EQU3).
T1 sequence (whole entry): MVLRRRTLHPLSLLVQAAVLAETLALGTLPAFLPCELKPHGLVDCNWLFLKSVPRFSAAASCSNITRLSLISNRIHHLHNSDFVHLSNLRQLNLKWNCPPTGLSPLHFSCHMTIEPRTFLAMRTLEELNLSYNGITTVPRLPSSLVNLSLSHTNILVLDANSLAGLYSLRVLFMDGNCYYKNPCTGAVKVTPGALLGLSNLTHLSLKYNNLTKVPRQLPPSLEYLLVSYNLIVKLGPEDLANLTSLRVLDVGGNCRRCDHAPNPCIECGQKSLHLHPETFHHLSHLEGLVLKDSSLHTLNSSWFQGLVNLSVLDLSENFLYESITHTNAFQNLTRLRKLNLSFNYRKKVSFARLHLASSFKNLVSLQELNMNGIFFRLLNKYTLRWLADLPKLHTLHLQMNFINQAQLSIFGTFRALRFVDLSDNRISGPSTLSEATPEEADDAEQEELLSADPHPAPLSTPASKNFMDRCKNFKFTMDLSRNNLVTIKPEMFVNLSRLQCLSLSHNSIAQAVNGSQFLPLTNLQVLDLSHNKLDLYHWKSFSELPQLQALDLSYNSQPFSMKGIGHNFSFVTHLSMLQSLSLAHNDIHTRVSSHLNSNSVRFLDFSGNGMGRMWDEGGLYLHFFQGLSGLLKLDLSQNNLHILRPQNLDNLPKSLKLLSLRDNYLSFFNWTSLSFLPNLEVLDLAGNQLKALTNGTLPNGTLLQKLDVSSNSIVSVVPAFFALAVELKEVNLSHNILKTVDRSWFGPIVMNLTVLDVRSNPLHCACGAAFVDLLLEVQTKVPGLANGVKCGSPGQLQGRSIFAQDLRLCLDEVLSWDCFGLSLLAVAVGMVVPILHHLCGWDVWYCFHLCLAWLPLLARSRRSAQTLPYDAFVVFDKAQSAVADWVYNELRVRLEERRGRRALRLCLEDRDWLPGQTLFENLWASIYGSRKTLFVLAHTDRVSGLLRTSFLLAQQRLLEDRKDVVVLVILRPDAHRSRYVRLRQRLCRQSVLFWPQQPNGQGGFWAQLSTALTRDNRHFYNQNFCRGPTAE
The experiment is described as follows: Inhibition of TLR9 in BALB/c mouse BMDM assessed as downregulation of CpG-stimulated IL-6 level at 5 ug/ml preincubated for 18 hrs followed by CpG challenge measured after 24 hrs by ELISA relative to control. Put shortly:
(§1)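 BALB/c male bone marrow macrophages were differentiated 7 days with L929 supernatant (≥99% CD11b+/F4/80+). Cells were plated at 2 × 10^5/well in triplicate, rested overnight, and given compounds at 5 μg/mL for 18 h. They were then stimulated with 100 ng/mL S. minnesota LPS, 10 ng/mL Pam3CSK4 (BLP) or 0.01 μM CpG for 24 h. Supernatant IL-12p40 and IL-6 were measured by ELISA (sensitivity 16 pg/mL).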
A general note: In an ELISA, binding on a coated surface is turned into a signal by an enzyme label.

In experiment [2] the target is T1, Toll-like receptor 9 (Mus musculus). Kind of experiment: Inhibition of TLR9 in BALB/c mouse BMDM assessed as downregulation of CpG-stimulated IL-12p40 level at 5 ug/ml preincubated for 18 hrs followed by CpG challenge measured after 24 hrs by ELISA relative to control. Put shortly: as §1
Experiment [3] concerns the target T2, TLR2/TLR6 (Mus musculus) (UniProt Q9QUN7+Q9EPW9). The experiment is described as follows: Inhibition of TLR2/6 in BALB/c mouse BMDM assessed as downregulation of BLP-stimulated IL-6 level at 5 ug/ml preincubated for 18 hrs followed by BLP challenge measured after 24 hrs by ELISA relative to control. It counts as protein-complex assay. Put shortly: as §1
In experiment [4] the target is T2, TLR2/TLR6 (Mus musculus). The experiment is described as follows: Inhibition of TLR2/6 in BALB/c mouse BMDM assessed as downregulation of BLP-stimulated IL-12p40 level at 5 ug/ml preincubated for 18 hrs followed by BLP challenge measured after 24 hrs by ELISA relative to control. It counts as protein-complex assay. The method in brief: as §1
Experiment [5] concerns the target T3, Toll-like receptor 4 (Mus musculus) (UniProt Q9QUK6).
T3 sequence (whole entry): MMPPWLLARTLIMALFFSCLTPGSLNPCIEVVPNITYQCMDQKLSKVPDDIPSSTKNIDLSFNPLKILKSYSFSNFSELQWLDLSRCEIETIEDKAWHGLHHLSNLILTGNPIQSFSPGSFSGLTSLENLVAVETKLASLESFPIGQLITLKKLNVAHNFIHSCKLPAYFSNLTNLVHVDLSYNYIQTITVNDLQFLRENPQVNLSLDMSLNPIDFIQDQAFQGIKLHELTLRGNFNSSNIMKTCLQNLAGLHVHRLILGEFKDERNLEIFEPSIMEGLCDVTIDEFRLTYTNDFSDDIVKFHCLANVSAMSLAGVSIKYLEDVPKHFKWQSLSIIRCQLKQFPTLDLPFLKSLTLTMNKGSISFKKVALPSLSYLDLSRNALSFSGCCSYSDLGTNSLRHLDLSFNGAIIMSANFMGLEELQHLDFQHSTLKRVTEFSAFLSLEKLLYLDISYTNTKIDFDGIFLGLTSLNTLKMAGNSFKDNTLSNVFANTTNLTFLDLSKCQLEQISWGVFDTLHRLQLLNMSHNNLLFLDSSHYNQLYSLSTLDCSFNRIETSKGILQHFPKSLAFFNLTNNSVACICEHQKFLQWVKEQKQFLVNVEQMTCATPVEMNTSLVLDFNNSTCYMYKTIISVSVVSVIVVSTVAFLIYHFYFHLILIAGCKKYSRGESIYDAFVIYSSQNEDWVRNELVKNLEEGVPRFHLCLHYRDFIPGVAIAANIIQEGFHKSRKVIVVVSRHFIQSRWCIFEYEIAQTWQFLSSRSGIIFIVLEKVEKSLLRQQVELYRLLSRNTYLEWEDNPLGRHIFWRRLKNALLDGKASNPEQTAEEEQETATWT
Kind of experiment: Inhibition of TLR4 in BALB/c mouse BMDM assessed as downregulation of LPS-stimulated IL-6 level at 5 ug/ml preincubated for 18 hrs followed by LPS challenge measured after 24 hrs by ELISA relative to control. The method in brief: as §1

For experiment [6], the target named is T3, Toll-like receptor 4 (Mus musculus). The experiment is described as follows: Inhibition of TLR4 in BALB/c mouse BMDM assessed as downregulation of LPS-stimulated IL-12p40 level at 5 ug/ml preincubated for 18 hrs followed by LPS challenge measured after 24 hrs by ELISA relative to control. The method in brief:
as §1

Regarding `CC[C@@H](C)NCCS(=O)(=O)Cc1cccc(F)c1`, the inhibition entry in experiment [1], in experiment [2], in experiment [5] and in experiment [6] was “inactive” throughout. Moreover, the inhibition result at TLR2/TLR6 (Mus musculus) [3] and at TLR2/TLR6 (Mus musculus) [4] was “Active” throughout.
On to `C[N+]1(CCCS(=O)(=O)Cc2ccc(Br)cc2)CCOCC1`, for which the inhibition entry (in experiment [1]; in experiment [2]; on TLR2/TLR6 (Mus musculus) [3]; at TLR2/TLR6 (Mus musculus) [4]; in experiment [5]; in experiment [6]) was “inactive” throughout.
As for `O=S(=O)(CCN1CCOCC1)Nc1ccc(F)cc1`, the inhibition entry (in experiment [1]; in experiment [2]; on TLR2/TLR6 (Mus musculus) [3]; on TLR2/TLR6 (Mus musculus) [4]; in experiment [5]) was “inactive” throughout. The inhibition result in experiment [6] is “Active”.
For the compound `O=S(=O)(CCN1CCCC1)Nc1ccccc1`, the inhibition entry (in experiment [1]; at TLR2/TLR6 (Mus musculus) [3]; at TLR2/TLR6 (Mus musculus) [4]; in experiment [5]) was “inactive” in each case. In addition, the inhibition entry in experiment [2] and in experiment [6] was “Active” each time.
Take `C[N+](C)(C)CCS(=O)(=O)Cc1ccc(Br)cc1`: the inhibition entry (in experiment [1]; in experiment [2]; on TLR2/TLR6 (Mus musculus) [3]; at TLR2/TLR6 (Mus musculus) [4]; in experiment [5]; in experiment [6]) was “inactive” in each case.
Regarding `Cc1ccc(CS(=O)(=O)CCCN2CCCC2)cc1`, the inhibition result (in experiment [1]; in experiment [2]; at TLR2/TLR6 (Mus musculus) [3]; on TLR2/TLR6 (Mus musculus) [4]; in experiment [5]; in experiment [6]) was “inactive” each time.
With `O=S(=O)(Cc1ccc(Br)cc1)NCCN1CCOCC1`, the inhibition entry (in experiment [1]; in experiment [2]; on TLR2/TLR6 (Mus musculus) [3]; at TLR2/TLR6 (Mus musculus) [4]; in experiment [5]; in experiment [6]) was “inactive” in each case.
As for `C[N+](C)(C)CCOP(=O)(O)Cc1ccc(Br)cc1`, the inhibition result (in experiment [1]; in experiment [2]; on TLR2/TLR6 (Mus musculus) [3]; in experiment [5]) was “inactive” throughout. For the same compound, the inhibition entry (at TLR2/TLR6 (Mus musculus) [4]; in experiment [6]) was “Active” throughout.
`Cc1ccc(CP(=O)(O)OCCN(C)C)cc1`: the inhibition entry (in experiment [1]; in experiment [2]; at TLR2/TLR6 (Mus musculus) [3]; at TLR2/TLR6 (Mus musculus) [4]; in experiment [5]; in experiment [6]) was “inactive” in each case.
`COc1ccc2c(CS(=O)(=O)NCCN3CCCC3)cc(=O)oc2c1`: the inhibition result (in experiment [1]; in experiment [2]; at TLR2/TLR6 (Mus musculus) [3]; in experiment [5]) was “inactive” throughout. Also, the inhibition result (at TLR2/TLR6 (Mus musculus) [4]; in experiment [6]) was “Active” each time.
Turning to `O=S(=O)(CCN1CCOCC1)NCc1ccccc1`, the inhibition entry (in experiment [1]; in experiment [2]; on TLR2/TLR6 (Mus musculus) [3]; at TLR2/TLR6 (Mus musculus) [4]; in experiment [5]; in experiment [6]) was “inactive” each time.
With `O=S(=O)(CCN1CCCC1)Cc1ccc(Br)cc1`, the inhibition entry (in experiment [1]; in experiment [2]; on TLR2/TLR6 (Mus musculus) [3]; on TLR2/TLR6 (Mus musculus) [4]; in experiment [5]) was “inactive” throughout. In addition, the inhibition result in experiment [6] was “Active”.
As for `CCCNCCS(=O)(=O)c1ccccc1`, the inhibition result in experiment [1], in experiment [2], in experiment [5] and in experiment [6] was “inactive” in each case. In addition, the inhibition entry at TLR2/TLR6 (Mus musculus) [3] and on TLR2/TLR6 (Mus musculus) [4] was “Active” in each case.
For the compound `O=C(CCN1CCOCC1)NCc1cccc2cnccc12`, the inhibition result (in experiment [1]; in experiment [2]; at TLR2/TLR6 (Mus musculus) [3]; in experiment [5]; in experiment [6]) was “inactive” each time. For the same compound, on TLR2/TLR6 (Mus musculus) [4], the inhibition result is “Active”.
In the case of `CN(C)CCS(=O)(=O)Cc1ccc(F)cc1`, the inhibition result in experiment [1], in experiment [2], in experiment [5] and in experiment [6] was “inactive” throughout. Also, the inhibition result on TLR2/TLR6 (Mus musculus) [3] and on TLR2/TLR6 (Mus musculus) [4] was “Active” in each case.
Turning to `CN(C)CCNCCS(=O)(=O)c1ccccc1`, the inhibition entry (in experiment [1]; in experiment [2]; at TLR2/TLR6 (Mus musculus) [3]; at TLR2/TLR6 (Mus musculus) [4]; in experiment [5]; in experiment [6]) was “inactive” in each case.
Take `O=S(=O)(Cc1ccc(F)cc1)NCCN1CCCC1`: the inhibition result (in experiment [1]; in experiment [2]; on TLR2/TLR6 (Mus musculus) [3]; at TLR2/TLR6 (Mus musculus) [4]; in experiment [5]; in experiment [6]) was “inactive” in each case.
In the case of `CC(C)NCCS(=O)(=O)c1ccccc1`, the inhibition entry (in experiment [1]; in experiment [2]; on TLR2/TLR6 (Mus musculus) [3]; in experiment [5]; in experiment [6]) was “inactive” in each case. Moreover, the inhibition result on TLR2/TLR6 (Mus musculus) [4] is “Active”.

Values taken from ChEMBL document CHEMBL3108700, “Designing anti-inflammatory drugs from parasitic worms: a synthetic small molecule analogue of the Acanthocheilonema viteae product ES-62 prevents development of collagen-induced arthritis” (J Med Chem, 2013).
